Data as given in PMC2818876 (Journal of the American Chemical Society, 2010).

Legend:
[1] = Circular dichroism spectroscopy, secondary structure in water/TFE solutions; format: physicochemical; conditions: 40 μM peptide, 25 °C, CDPro (average of CONTINLL, SELCON3, CDSSTR)
Method in brief: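 Stock 20 mM in water (pH 7), stored at 4°C for ≤10 days and quantified by A280 (ε280 = 11,000 M−1.cm−1). CD recorded in a 1 mm quartz cell over 180–250 nm at 100 nm/min with 1 s response, 40 μM peptide, 25 °C. Eight scans averaged and background-corrected for water/TFE. Fractions from the CDPro SP37A reference set.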

SK-Mel-2 cells = test: Cellular uptake and distribution by confocal Raman microscopy of live cells; format: cell-based, Human; conditions: data not shown

SMILES: CC[C@H](C)[C@H](NC(=O)[C@H](CCCCN)NC(=O)[C@@H](NC(=O)[C@H](CCC(N)=O)NC(=O)[C@@H](N)CCCNC(=N)N)[C@@H](C)CC)C(=O)N[C@@H](Cc1c[nH]c2ccccc12)C(=O)N[C@@H](Cc1ccccc1)C(=O)N[C@@H](CCC(N)=O)C(=O)N[C@@H](CC(N)=O)C(=O)N[C@@H](CCCNC(=N)N)C(=O)N[C@@H](CCCNC(=N)N)C(=O)N[C@@H](CCSC)C(=O)N[C@@H](CCCCN)C(=O)N[C@@H](Cc1c[nH]c2ccccc12)C(=O)N[C@@H](CCCCN)C(=O)N[C@@H](CCCCN)C(N)=O [penetratin-Fh]
- α-helix structure (CD modeling) ([1]; 100% TFE): 25%
- Random coil character (CD modeling) ([1]; 100% water): 54%
- α-helix structure (CD modeling) ([1]; 100% water): 3%
- β-strand structure (CD modeling) ([1]; 100% water): 21%
- Peptide uptake by cells at 4°C (SK-Mel-2 cells; 4°C, confocal Raman microscopy): did not observe peptide uptake
- Concentration dependence of the rate of accumulation in cell nuclei (SK-Mel-2 cells; range 25–300 μM, RT): only weakly dependent on concentration
